Assay results of several laboratories.
Target: Wee1-like protein kinase (WEE1, Homo sapiens, UniProt P30291)

| Compound | effect on | mode | technique | tested at | endpoint | value |
| --- | --- | --- | --- | --- | --- | --- |
| O=C1Nc2ccc(Cl)cc2C1=Cc1cc(Cl)c(O)c(Cl)c1 | cell-free assay | – | – | 0.5 µM | remaining signal | 79.1% |
| O=C(Nc1cnn(-c2csc(C(=O)NC3COC3)c2)c1)Nc1ccccc1Cl | enzyme activity | inhibitor | – | 5 µM | remaining activity | 124% |
| Cc1ccc(NC(=O)c2ccc(C)c(C(F)(F)F)c2)cc1C#Cc1nn(C2CCC(O)CC2)c2ncnc(N)c12 (stereo not shown) | cell-free assay | – | – | 10 µM | remaining signal | 95% |
| COc1cc2c(Nc3ccc(Br)cc3F)ncnc2cc1OCC1CCN(C)CC1 | cell-free assay | – | – | 0.5 µM | remaining signal | 95.1% |
| Cc1c(C(=O)O)cc(-c2ccc(C3CCNCC3)cc2)c2ccc(-c3ccc(C(F)(F)F)cc3)cc12 | binding | – | competition with immobilised ligand | 1 µM | remaining binding | 80% |
| COc1cc2ncnc(Nc3ccc(F)c(Cl)c3)c2cc1OCCCN1CCOCC1 | cell-free assay | – | – | 0.5 µM | remaining signal | 93.8% |
| CC(C)(C)c1nc(-c2cccc(NS(=O)(=O)c3c(F)cccc3F)c2F)c(-c2ccnc(N)n2)s1 | enzyme activity | inhibitor | radiometric | 1 µM | remaining activity | 91% |
| N#Cc1ccc(Nc2ccc3[nH]c(=O)[nH]c3c2)c(Cl)c1 | cell-free assay | – | competition with immobilised ligand | 1 µM | remaining binding | 87% |
| Cc1ccc(C(=O)NCc2ccsc2)cc1C#Cc1cn(C(C)C)c2ncnc(N)c12 | enzyme activity | inhibitor | – | 1 µM | activity vs control | 103% |
| C[C@H](NC(=O)c1cnc2n1[C@](C)(Cc1ccc(C#N)cc1)C(=O)N2c1cc(Cl)c(F)c(Cl)c1)C(=O)NC1(c2ccccn2)CC1 | cell-free assay | – | competition with immobilised ligand | 1 µM | remaining binding | 100% |
| CC(C)(O)[C@H]1CC[C@H](Nc2ccc3ncc(-c4cccc(C(F)(F)F)c4)n3n2)CC1 | enzyme activity | inhibitor | – | 1 µM | remaining activity | 87.3% |
| COc1cc(Cl)c(C(=O)N[C@@H](CN[C@H]2CC[C@@H](N)CC2)Cc2ccc(C#N)cc2)cc1-c1ccc(CN[C@H](C)c2ccc(C)cc2)o1 | enzyme activity | inhibitor | – | 1 µM | remaining activity | 102% |
| CCOCCn1cc(C(=O)Nc2ccc(-n3nc(-c4cccnc4)cc3C(F)(F)F)cn2)ccc1=O | cell-free assay | – | competition with immobilised ligand | 1 µM | remaining binding | 100% |
| Nc1nc(Nc2ccc(S(N)(=O)=O)cc2)nn1C(=O)c1c(F)cccc1F | cell-free assay | – | – | 0.5 µM | remaining signal | 83.6% |
| Nc1cnc(N2CCc3cc(S(=O)(=O)Nc4c(F)cc(Cl)cc4F)cc(N4CCCC4=O)c32)nc1 | cell-free assay | – | competition with immobilised ligand | 1 µM | remaining binding | 72% |
| Cc1ccc(C(=O)Nc2ccc(CN3CCN(C)CC3)c(C(F)(F)F)c2)cc1C#Cc1cnc2cccnn12 | enzyme activity | inhibitor | – | 23.5 nM | remaining activity | 100% |
